Measurements reported in PubChem BioAssay.
Records with an inconclusive call do not appear.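 Rule for the calls, unless noted: active = viability increase at or above a cutoff of the median across tested compounds plus 3 SD (cut at about 8.5% in these data, passing the limit was not always enough); inconclusive = some gains above the cutoff, reason not given; inactive = the rest.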

Experiments:
[1] = S. cerevisiae growth inhibition in permissive medium (OD615), pilot counter-assay for S. cerevisiae lifespan shortening project, permissive growth control (AID 705;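 active = growth inhibition above 25% in both replicates, a cutoff set 3 SD above the mean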); settings: OD615, 24 h, at 10 µM, hits give high values
Outline: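 Timing: 24 h exposure, 30 °C / Material: Saccharomyces cerevisiae strain carrying genetically modified DeaD replicative-lifespan system / Signal: OD at 615 nm / Compound: 10 µM single dose, 0.25% DMSO / Medium: SC raffinose/galactose permissive medium / Evaluation: reduction in yeast growth (OD615)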

[2] = S. cerevisiae growth inhibition in restrictive medium, OD615, pilot screen, restrictive growth control, yeast lifespan reduction project (AID 706;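 active = growth inhibition above a set limit, 3 SD over mean compound inhibition, in both replicates, cut at about 43% in these data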;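 note: modified DeaD lifespan yeast strain shifted to restrictive glucose medium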); settings: OD615, 48 h, at 10 µM, hits give high values
Outline: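 System: Engineered S. cerevisiae DeaD strain | Detection: OD615 | Buffer or medium: CSMM-D glucose medium | Doses: 10 µM compound, 0.25% DMSO | Timing: 4 h pre-growth plus 48 h compound exposure, 30 °C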

[3] = doxorubicin toxicity protection in MRP-1 cells – H69AR cells, CellTiter-Glo, duplicate, MRP-1 activator project, pilot screen (AID 807); settings: H69AR viability with doxorubicin, CellTiter-Glo luminescence; at 10 µM; hits give high values;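 note: compound pretreatment 18-22 h then 72 h combined with doxorubicin; 0% = doxorubicin alone and 100% = vehicle without doxorubicin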
[4] = viability of HCT116 without oncogenic beta-catenin – human colon tumor cells, pilot screen (AID 823;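 active = cell viability at or below a set limit in both duplicate runs, the limit being the all-compound median minus 4 SD, cut at about 23% in these data, passing the limit was not always enough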;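 note: 0% = wells killed by 20 µM Hyamine and 100% = untreated DMSO cell wells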); settings: HCT116 beta-catenin knockout viability, CellTiter-Glo, 60 h; at 10 µM; hits give low values
[5] = viability of PTEN-null HCT116 cells – cell-based, HCT116 clonal line, CellTiter-Glo, pilot screen (AID 824;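 active = viability at or below 27.92% in each of two runs, the all-compound median minus 4 SD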;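 note: 0% = 20 µM Hyamine control and 100% = vehicle cell control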); settings: HCT116 PTEN-deleted viability, 60 h, at 10 µM, hits give low values
[6] = RAM pathway blockade in budding yeast – dse1pr::URA3 reporter, 5-FOA selection, pilot screen (AID 869;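 active = inhibition over a set limit, the all-compound mean plus 3 SD, in both replicate runs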;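 note: 0% = DMSO wells with no growth and 100% = 10 µM 1-NA-PP1 with full growth; RAM network block rescues cells from 5-FOA so hits raise OD615 growth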); settings: S. cerevisiae dse1pr::URA3 5-FOA growth, OD615, 2 d; at 10 µM; hits give high values; strain carries analog-sensitive mutant Cbk1 kinase
[7] = RAM signaling pathway blockade in yeast – S. cerevisiae, Pdr1DBD-CYC8 efflux-inhibited sensitized strain, primary screen (AID 1298;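 active = RAM network inhibition above 8.4% in each of two replicates, 3 SD over the compound average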;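 note: 0% = DMSO untreated cells without growth and 100% = 10 µM 1-NA-PP1 full growth; higher means more yeast growth rescued from 5-FOA killing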); settings: S. cerevisiae cbk1-as DSE1-URA3 strain, 5-FOA growth OD615, 2 d; at 50 µM; hits give high values

COc1cccc(NC2=CC(=O)CC(C)(C)C2)c1
inactive: growth inhibition [1] 4.23% | growth inhibition [2] 0.02% | viability increase [3] -0.06% | viability [4] 95% | viability [5] 99.2% | inhibition [6] 0.5% | RAM network inhibition [7] 1.95%

COc1ccc(CC(=O)Nc2oc(-c3ccccc3)c(-c3ccccc3)c2C#N)cc1OC
inactive: growth inhibition [1] -6.81% | growth inhibition [2] -2.63% | viability increase [3] -0.77% | viability [4] 76.9% | viability [5] 68.2% | inhibition [6] 1.75% | RAM network inhibition [7] 8.44%

CC1(C)CC(=O)C2=C(C1)Nc1ccccc1NC2c1cccnc1 (stereo not drawn)
inactive: growth inhibition [1] 7.14% | growth inhibition [2] 1.02% | viability increase [3] -3.43% | viability [4] 96.1% | viability [5] 93.6% | inhibition [6] -0.195% | RAM network inhibition [7] 0.21%

Cc1nc2ccc(S(=O)(=O)NC(C(=O)NC3CCCC3)C(C)C)cc2s1 (stereo not drawn)
inactive: growth inhibition [1] -5.81% | growth inhibition [2] -1.42% | viability increase [3] -0.4% | viability [4] 102% | viability [5] 101% | inhibition [6] 1.04% | RAM network inhibition [7] 1.87%

CCOC(=O)N1CCC(NC(=O)c2cnc3n(c2=O)CCS3)CC1
inactive: growth inhibition [1] -1% | growth inhibition [2] -6.85% | viability increase [3] 1.34% | viability [4] 101% | viability [5] 100% | inhibition [6] 2.27% | RAM network inhibition [7] 1.68%

CC(=O)NC(CCS(C)(=O)=O)C(=O)Nc1cc(Cl)ccc1Cl (stereo not drawn)
inactive: growth inhibition [1] -14.6% | growth inhibition [2] -17.2% | viability increase [3] 0.37% | viability [4] 105% | viability [5] 92% | inhibition [6] 2.08% | RAM network inhibition [7] 2.67%

CCOc1cc(C#N)c(NC(=O)c2ccnn2C)cc1OCC
inactive: growth inhibition [1] 8.46% | growth inhibition [2] 2.96% | viability increase [3] -2.47% | viability [4] 82.3% | viability [5] 97.7% | inhibition [6] 0.55% | RAM network inhibition [7] 5.18%

CN1CCN(CCCNC(=O)c2cn(C)c3ccc(S(=O)(=O)N(C)C)cc3c2=O)CC1
inactive: growth inhibition [1] -0.94% | growth inhibition [2] 2.12% | viability increase [3] -0.23% | viability [4] 103% | viability [5] 103% | inhibition [6] -0.355% | RAM network inhibition [7] 5.1%

CCC(=O)Nc1ccc(S(=O)(=O)N2CCc3ccccc3C2)cc1
inactive: growth inhibition [1] -7.58% | growth inhibition [2] -3.42% | viability increase [3] -3.43% | viability [4] 89.1% | viability [5] 90.1% | inhibition [6] 0.395% | RAM network inhibition [7] 10%

COC(=O)C1=C(C)n2cnnc2NC1c1ccc(Cl)cc1 (stereo not drawn)
inactive: growth inhibition [1] 0.905% | growth inhibition [2] -4.44% | viability increase [3] 0.28% | viability [4] 104% | viability [5] 97.2% | inhibition [6] 1.27% | RAM network inhibition [7] -0.92%

Cc1ccccc1Cn1c(CN2CCN(C(=O)c3ccco3)CC2)nc2c1c(=O)n(C)c(=O)n2C
inactive: growth inhibition [1] 1.26% | growth inhibition [2] -4.52% | viability increase [3] -4.75% | viability [4] 94.1% | viability [5] 95.7% | inhibition [6] 0.335% | RAM network inhibition [7] 1.2%

Cc1sc2nc(SCC(=O)N(CCO)CCO)n(C3CCCCC3)c(=O)c2c1C
inactive: growth inhibition [1] -10.3% | growth inhibition [2] 0.44% | viability increase [3] -2.54% | viability [4] 99% | viability [5] 104% | inhibition [6] 2.33% | RAM network inhibition [7] 10.7%

CCOCCCNC(=O)c1cc2c(-c3ccc(Cl)cc3)nn(C)c2s1
inactive: growth inhibition [1] 7.49% | growth inhibition [2] 11% | viability increase [3] -6.53% | viability [4] 62.2% | viability [5] 56.8% | inhibition [6] 2.62% | RAM network inhibition [7] 1.34%

CC1CCCCN1C(=O)c1ccccc1NC(=O)c1ccco1 (stereo not drawn)
inactive: growth inhibition [1] -17.6% | growth inhibition [2] -14.8% | viability increase [3] -2.69% | viability [4] 94.7% | viability [5] 96.5% | inhibition [6] 2.17% | RAM network inhibition [7] 1.7%

CC(=O)c1ccc2c3c(ccc(O)c13)CC2
inactive: growth inhibition [1] -1.21% | growth inhibition [2] 7.16% | viability increase [3] -4.04% | viability [4] 97.2% | viability [5] 88% | inhibition [6] 1.52% | RAM network inhibition [7] 5.46%

O=c1oc(-c2cccs2)nc2sc3c(c12)CCCCC3
inactive: growth inhibition [1] -8.22% | growth inhibition [2] -6.44% | viability increase [3] 1.51% | viability [4] 89% | viability [5] 80.3% | inhibition [6] 1.86% | RAM network inhibition [7] 4.13%

COc1cccc2c1N1C(=O)c3c(C(=O)O)cccc3C1CC2(C)C (stereo not drawn)
inactive: growth inhibition [1] -15.2% | growth inhibition [2] -18.1% | viability increase [3] -2.18% | viability [4] 108% | viability [5] 98.9% | inhibition [6] 4.54% | RAM network inhibition [7] 2.74%

CC1CCN(c2nc(-c3ccncc3)nc3ccccc23)CC1
inactive: growth inhibition [1] 6.84% | growth inhibition [2] -2.73% | viability increase [3] -5.28% | viability [4] 40.4% | viability [5] 58.7% | inhibition [6] 0.745% | RAM network inhibition [7] 5.56%

CCOC(=O)c1[nH]c(C)c(C(=O)NC(C)CC)c1C (stereo not drawn)
inactive: growth inhibition [1] 2.05% | growth inhibition [2] -0.41% | viability increase [3] 1.35% | viability [4] 103% | viability [5] 99.7% | inhibition [6] 1.21% | RAM network inhibition [7] 0.93%

O=C(Nc1cccc2ccccc12)N1CCN(c2ccc(F)cc2)CC1
inactive: growth inhibition [1] -12.3% | growth inhibition [2] -14.3% | viability increase [3] -1.74% | viability [4] 98.6% | viability [5] 98.8% | inhibition [6] 1.88% | RAM network inhibition [7] 3.08%

CCOC(=O)C1CCCN(C(=O)c2cc3c(=O)n(C)c4ccccc4c3n2C)C1 (stereo not drawn)
inactive: growth inhibition [1] -1.98% | growth inhibition [2] 0.3% | viability increase [3] -3.5% | viability [4] 94.2% | viability [5] 92.7% | inhibition [6] 0.67% | RAM network inhibition [7] -0.46%

Cn1cnc2c1c(=O)n(Cc1ccccc1)c(=O)n2C
inactive: growth inhibition [1] -14.8% | growth inhibition [2] -14.2% | viability increase [3] -1.66% | viability [4] 106% | viability [5] 97% | inhibition [6] 3.59% | RAM network inhibition [7] 0.42%

CCN1CCN(Cc2ccc(NC(=O)Nc3ccccc3OC)cc2)CC1
inactive: growth inhibition [1] -1.11% | growth inhibition [2] 4.37% | viability increase [3] 0.28% | viability [4] 108% | viability [5] 105% | inhibition [6] 0.235% | RAM network inhibition [7] 2.68%

CCC(C)NC(=O)C1CCC(=O)N(c2ccc3c(c2)OCO3)C1c1ccc(OC)cc1 (stereo not drawn)
inactive: growth inhibition [1] 0.49% | growth inhibition [2] -0.06% | viability increase [3] -1.78% | viability [4] 103% | viability [5] 100% | inhibition [6] 1.02% | RAM network inhibition [7] 4.2%
